# Laboratory results published in ChEMBL document CHEMBL1121550, “Amino acid and dipeptide derivatives of daunorubicin. 1. Synthesis, physicochemical properties, and lysosomal digestion” (J Med Chem, 1980).
# Columns and labels:
# [1] = system: Nucleic Acid; test: Apparent binding affinity to herring sperm DNA at 25 degree Celsius in PBS buffer with pH 7.4; assay type: nucleic-acid assay; conditions: Clupeidae
# Outline: (§1)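 Spectral titration: drug at 200 µg/mL in PBS pH 7.4 (NaCl 137 mM, KCl 3 mM, Na2HPO4 8 mM, KH2PO4 1.5 mM) titrated with 0.05–2.00 mL highly polymerized herring sperm DNA (2.34 mg/mL in 0.9% NaCl), made to 4.0 mL. Free and bound drug estimated from absorbance at 475 nm; Scatchard plot (nx/Df vs nx) yields Ka and nmax.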
# [2] = system: Nucleic Acid; test: Maximal binding (nmax) sites to herring sperm DNA. Estimated from Scatchard plots; assay type: nucleic-acid assay; conditions: Clupeidae; outline: as §1
Structure (SMILES),Ka [1],Maximal binding [2]
COc1cccc2c1C(=O)c1c(O)c3c(c(O)c1C2=O)C[C@@](O)(C(C)=O)C[C@@H]3O[C@H]1C[C@H](N)[C@H](O)[C@H](C)O1,310000 M⁻¹,0.16
COc1cccc2c1C(=O)c1c(O)c3c(c(O)c1C2=O)C[C@@](O)(C(C)=O)C[C@@H]3OC1CC(NC(=O)C(N)C(C)C)C(O)C(C)O1 (stereo partly drawn),110000 M⁻¹,0.18
COc1cccc2c1C(=O)c1c(O)c3c(c(O)c1C2=O)C[C@@](O)(C(C)=O)C[C@@H]3O[C@H]1C[C@H](NC(=O)[C@H](C)N)[C@H](O)[C@H](C)O1,90000 M⁻¹,0.19
COc1cccc2c1C(=O)c1c(O)c3c(c(O)c1C2=O)C[C@@](O)(C(C)=O)C[C@@H]3O[C@H]1C[C@H](NC(=O)[C@H](C)NC(=O)[C@@H](N)CC(C)C)[C@H](O)[C@H](C)O1,40000 M⁻¹,0.12
COc1cccc2c1C(=O)c1c(O)c3c(c(O)c1C2=O)C[C@@](O)(C(C)=O)C[C@@H]3OC1CC(NC(=O)C(N)CC(C)C)C(O)C(C)O1 (stereo partly drawn),130000 M⁻¹,0.2
COc1cccc2c1C(=O)c1c(O)c3c(c(O)c1C2=O)C[C@@](O)(C(C)=O)C[C@@H]3O[C@H]1C[C@H](NC(=O)[C@H](CC(C)C)NC(=O)[C@H](C)N)[C@H](O)[C@H](C)O1,20000 M⁻¹,0.17

# More lines, now with the values ahead:
Ka [1],Maximal binding [2],Structure (SMILES)
110000 M⁻¹,0.19,CCC(C)C(N)C(=O)NC1CC(O[C@H]2C[C@](O)(C(C)=O)Cc3c(O)c4c(c(O)c32)C(=O)c2c(OC)cccc2C4=O)OC(C)C1O (stereo partly drawn)
30000 M⁻¹,0.14,COc1cccc2c1C(=O)c1c(O)c3c(c(O)c1C2=O)C[C@@](O)(C(C)=O)C[C@@H]3OC1CC(NC(=O)C(CC(C)C)NC(=O)CN)C(O)C(C)O1 (stereo partly drawn)
130000 M⁻¹,0.16,COc1cccc2c1C(=O)c1c(O)c3c(c(O)c1C2=O)C[C@@](O)(C(C)=O)C[C@@H]3OC1CC(NC(=O)CN)C(O)C(C)O1 (stereo partly drawn)
